PAX8 inh HTS – lowers PAX8-driven luciferase in RMG-I cells; inhibition, % at 12.6 µM; AID 652154; RMG-I TPO-luciferase reporter, SteadyGlo, 24 h; 360,000 compounds, 1.2% hits;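 active means mean replicate inhibition at least 60% with every replicate also reaching 60%; inconclusive means only one of the two criteria is met; inactive means mean below 60% and not all replicates reaching 60%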;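 further: luciferase light reporting Pax8 driven TPO promoter activity; plate controls were median of neutral control wells for no effect and mitoxantrone controls for full effect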
EWS-Fli inh – inhibitors of EWS/Fli oncoprotein transcriptional activity. 350,000 compounds, 0.67% hits. A673 NR0B1-luciferase reporter, viability-normalised. inhibition, % at 12.6 µM;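 active means mean inhibition of at least 50% after viability correction, with every replicate also passing that limit; inconclusive means mean reaches 50% but only one of two replicates passes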;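 further: firefly luciferase signal divided by Alamar Blue viability fluorescence both relative to DMSO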
Env fusion inh – HIV envelope-mediated fusion inhibition; 360,000 compounds, 1.1% hits; AID 651610; HeLa-JRFL Env/CEM21 cell fusion, luciferase; inhibition, % at 12.3 µM;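 active means mean replicate inhibition score of at least 50 and every replicate individually at or above 50; inconclusive means only one of the two criteria met; inactive means mean below 50 and not all replicates reaching 50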;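 further: 0% = plate neutral controls and 100% = maraviroc near 300 nM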
CFTR F508del cor – correctors of CFTR F508del function in bronchial epithelial cells. CFBE cells, YFP halide quenching; stimulated with forskolin plus potentiator P3; % fluorescence drop versus neutral controls. activity (quench increase), % at 7.58 µM. 350,000 compounds, 0.36% hits. AID 720511;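 active means mean added fluorescence quench of at least 8% versus neutral control, with both replicates also reaching 8%; inconclusive means only one of the mean or replicate conditions met; inactive means mean below 8% and not both replicates reaching 8%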;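 further: cells transiently co-express mutant CFTR-F508del with the halide-sensitive YFP; corrector assay measuring rescue of mutant channel to the surface after 24 h compound exposure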
FN deposition inh – fibronectin deposition inhibition. AH1F fibroblasts, Alexa488-fibronectin deposition fluorescence, overnight. inhibition, % at 12.6 µM. 350,000 compounds, 0.086% hits;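 active means mean inhibition across replicates of 30% or more, regardless of how many single replicates reach that level; inconclusive means mean under 30% yet at least half of replicates reach 30%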;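 further: positive control wells lacked labelled fibronectin entirely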
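Assay system: AH1F fibroblasts assembling fluorescent fibronectin matrix; Amount: 10000 AH1F cells per well; Buffer or medium: DMEM, 2% serum; Probe or stimulus: Alexa488-fibronectin, 24 nM final in well; Doses: single compound dose, delivered by pin transfer; Incubation: 1 h adhesion, overnight exposure; Measured by: fluorescence 485/525 nm; Read-out: fibronectin deposition inhibition.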
PGC1a acetyl inh – PGC1a acetylation modulation, inhibitor mode | U2OS PGC1a acetylation, AlphaScreen anti-acetyl-lysine; with virally co-expressed GCN5 acetyltransferase | inhibition, % at 15.6 µM | 350,000 compounds, 0.17% hits | AID 651687;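 active means every replicate shows inhibition of at least 40%; inconclusive means mean inhibition at least 40% but some replicate below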;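 further: 0% = neutral control wells and 100% = positive control wells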
The depositor's hits bear a star; u = inconclusive; x = no result given; [ ] = remark or other dose. In the library only some 2.3% were active in any assay of this set; here they are far more common.

SMILES	PAX8 inh HTS	EWS-Fli inh	Env fusion inh	CFTR F508del cor	FN deposition inh	PGC1a acetyl inh
O=C(NCCN1C(=O)S/C(=C\c2ccc(OC(F)F)cc2)C1=O)c1cnccn1	128*	59*	x	13*	14	x
O=C1C=C(c2c(O)ccc3ccccc23)c2ccccc2C1=O	83*	57*	13	-3	16	54*
CSC1SCC2C(=O)N(C)C(C(C)C)C(=O)OCC(NC(=O)c3cnc4ccccc4n3)C(=O)NC(C)C(=O)N(C)C1C(=O)N(C)C(C(C)C)C(=O)OCC(NC(=O)c1cnc3ccccc3n1)C(=O)NC(C)C(=O)N2C (stereo unspecified)	97*	16	84*	-3	0	u
C[C@H]1CNC(=O)c2c(C(=O)N3CCN(c4ccccc4)CC3)ncn21	10	-4	79*	-4	14	x
CNC(=O)CCc1nc(-c2ccc(C(C)(C)C)cc2)no1	x	x	x	x	x	-6
COc1ccccc1N(CC(=O)N(CC(C)C)CC(C)C)S(=O)(=O)c1cccs1	2	2	15	7	32*	-25
CCN(C[C@@H]1[C@@H](c2ccccc2)[C@@H](CO)N1CC1CC1)C(=O)c1ccccc1F	x	x	x	-2	3	x
CCCNC(=O)Nc1ccc2c(c1)OC[C@H](C)N(Cc1ccc(-c3ccccn3)cc1)C[C@@H](C)[C@@H](OC)CN(C)C2=O	100*	24	x	2	-4	4
CCN(CC(O)CON=C1c2ccccc2-c2ccccc21)S(=O)(=O)c1ccc(Cl)cc1 (stereo unspecified)	35	x	77*	x	x	x
CCN1[C@@H]2c3ccc(C4=CCCC4)c(=O)n3C[C@@H]2[C@@H](CO)[C@@H]1C(=O)NCCc1ccccc1	19	-3	x	-3	x	-1
N#Cc1cccc(-c2ccc(C3[C@@H]4CN(C(=O)Nc5ccc6c(c5)OCO6)C[C@H]3N4)cc2)c1 (stereo partly specified)	-1	1	x	-1	-5	-10
CN1CCN(C(=O)C[C@H]2C=C[C@H](NC(=O)Nc3ccccc3F)[C@@H](CO)O2)CC1	-17	4	-13[16.7 µM]	4	4	4
CC1(Cc2ccccc2C#N)C(=O)Nc2cc(-c3ccccc3Cl)ccc21 (stereo unspecified)	6	0	57*	2	10	x
C=CC[C@H](CC(=O)N(CCO)Cc1ccccc1)C(=O)N[C@H](COC(=O)[C@@H](CC=C)Cc1ccc(F)cc1)C(C)(C)C	-1	10	12	-2	-3	8
Cc1ncc(CO)c(/C=N/NC(=S)Nc2ccc(F)cc2)c1O	-7	x	13	x	-4	x
C[C@H]1CC=CC[C@H](c2ccc3c(c2)OCO3)NC(=O)[C@H](Cc2ccccc2)N(C)C(=O)c2ccccc2O1 (mixture of isomers)	x	x	x	x	0	x
C[C@@H]1CCCCO[C@@H](CN(C)CC2CCCCC2)[C@H](C)CN([C@@H](C)CO)C(=O)c2cc(NS(=O)(=O)c3ccc(Cl)cc3)ccc2O1	12	8	-57[16.7 µM]	-3	x	-1
CSCCC(NS(=O)(=O)c1ccc2c(c1)oc(=O)n2C)C(=O)NC1CCC(C)CC1 (stereo unspecified)	14	-3	60*	2	-11	x
COc1cc(-c2cccc([C@H]3[C@@H]4C=CC[C@@H](C)[C@@H]4C(=O)N3Cc3ccccc3)c2)cc(OC)c1OC	22	11	47*	0	x	-33
CC1(C(=O)NS(=O)(=O)c2ccccc2Cl)CCN1C(=O)CCc1ccc(Cl)cc1Cl (stereo unspecified)	11	-1	4	0	-3	-1
COc1cc(OC)cc(C(=O)NNC(=O)c2ccccn2)c1	28	8	37	2	7	10
CNC[C@@H]1OCCCC[C@H](C)Oc2ccc(NC(=O)Nc3ccc(C(F)(F)F)cc3)cc2C(=O)N([C@H](C)CO)C[C@@H]1C	34	16	-4[16.7 µM]	0	x	8
Cc1cc(NC2CCCCC2)nc(NCc2ccccc2)n1	23	29	54*	-22	12	x
CC(=NNC(=O)c1ccncc1)c1ccccc1O	-1	4	31	7	8	14
Cc1ccc2c(c1)[C@H]1[C@H](CO2)[C@H](c2ccccc2)[C@]2(C)C(=O)N(Cc3ccc(Cl)cc3)CC(=O)N12	5	2	65*	-3	-16	x
SMILES	PAX8 inh HTS	EWS-Fli inh	Env fusion inh	CFTR F508del cor	FN deposition inh	PGC1a acetyl inh
CC(C)(C)OC(=O)C1=CC[C@@H](c2ccc(Cl)c(Cl)c2)N(S(=O)(=O)c2ccc(F)cc2)[C@H]1c1cccc(F)c1	-2	21	93*	-3	2	-11
Cc1ccc(S(=O)(=O)N(C)C[C@@H]2Oc3ccc(NC(=O)NC(C)C)cc3CC(=O)N([C@@H](C)CO)C[C@@H]2C)cc1	22	8	x	-4	x	-7
C[C@@H]1CCCCO[C@@H](CN(C)CC2CCCCC2)[C@H](C)CN([C@H](C)CO)C(=O)c2cc(NS(=O)(=O)c3ccc(F)cc3)ccc2O1	-1	16	-16[16.7 µM]	2	x	-20
COCCn1c(C)cc(C2=NNC(=Nc3ccc(Cl)cc3Cl)SC2)c1C	x	x	-83	x	x	0
CCC(=O)N[C@@H]1CC[C@H](CCn2cc(C3CC3)nn2)O[C@H]1CO	6	8	-38[16.7 µM]	1	-6	-2
Cc1ccc(Cl)cc1N1CCN(C(=O)C2CCN(c3nnc(-n4cccc4)s3)CC2)CC1	39	20	56*	1	2	1
COc1ccc(C[C@H]2CCn3nncc3COC[C@@H](CC(C)C)NC2=O)cc1	x	x	x	x	12	x
COC(=O)[C@]1(C)N[C@H](CN(C)S(=O)(=O)c2ccc(OC(F)(F)F)cc2)[C@@H]2C(=O)N(Cc3ccccc3)C(=O)[C@@H]21	-5	-2	82*	1	-5	x
CCOC(=O)c1c(CSc2ccsc2)n(C)c2cc(Br)c(O)c(CN(C)C)c12	23	7	87*	5	-7	-13
O=C1CCN(S(=O)(=O)c2ccccc2)CCN1CCOCc1ccc(C(F)(F)F)cc1	13	17	31	-1	11	5
C[C@H]1CN(C)C(=O)Cc2ccccc2O[C@@H]1CN(C)C	x	x	x	x	6	x
[N-]=[N+]=NCc1ccccc1C[C@]1(C(=O)N2CCCCC2)N=C(c2ccc(OCCCO)cc2)O[C@H]1c1ccccc1	17	8	68*[16.7 µM]	-10	x	x
COc1cc(C2c3cc4c(cc3OC(NNC(N)=O)C2C)OCO4)cc(OC)c1OC (stereo unspecified)	75*	54*	15	1	-15	-16
O=C(NCc1ccc(F)cc1)[C@@H]1[C@@H](CO)[C@@H]2Cn3c(cccc3=O)[C@@H]2N1C(=O)C1CC1	-10	-7	x	-2	x	x
N#C[C@H]1[C@H](c2ccc(C#Cc3ccccc3F)cc2)[C@@H](CO)N1C(=O)C1CC1	12	19	7[16.7 µM]	-2	6	-3
